Converted amounts (≈) assume the structure as drawn.
Tests used:
Format in all cases: functional, organism-based
[1] = test system: Trypanosoma brucei rhodesiense; assay: Antitrypanosomal activity against Trypanosoma brucei rhodesiense KETRI 243 isolate after 48 hrs
Summary of the method: (§1)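 Bloodstream-form trypanosomes were cultured in modified IMDM with 20% horse serum at 37 °C, in 24-well plates inoculated with 10^5 trypanosomes per well. Half the well volume was changed daily. Compounds were dissolved in DMSO, with a final DMSO concentration of at most 0.3%, and tested in duplicate at final concentrations of 0.1–100 µg/mL. Parasites were Coulter-counted at 48 h, and IC50 values were taken from semi-log plots. Each assay was run at least twice.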

[2] = test system: Trypanosoma brucei brucei; assay: Antitrypanosomal activity against Trypanosoma brucei brucei Lab110 EATRO after 48 hrs; summary of the method: as §1
[3] = test system: Trypanosoma brucei rhodesiense; assay: Antitrypanosomal activity against Trypanosoma brucei rhodesiense KETRI 243 As 10-3 isolate after 48 hrs; summary of the method: as §1

SMILES	IC50 [1] [µg/mL]	IC50 [2] [µg/mL]	IC50 [3] [µg/mL]
Nc1nc(N)nc(Nc2ccc([As]3SCC(CO)S3)cc2)n1 (stereo unspecified) [MELARSOPROL]	0.0005	0.002	0.005
O=C(CCc1ccc(O)cc1)CC(=O)CCc1ccc(O)cc1 [LETESTUIANIN C]	2.3 (≈ 7.36 µM)	1.4 (≈ 4.48 µM)	2.6 (≈ 8.32 µM)
COc1cc(/C=C/C(O)=C/C(=O)CCc2ccc(O)c(OC)c2)ccc1O [LETESTUIANIN B]	> 100	67 (≈ 181 µM)	> 100
N=C(N)c1ccc(OCCCCCOc2ccc(C(=N)N)cc2)cc1 [PENTAMIDINE]	0.0005 (≈ 0.00147 µM)	0.0006 (≈ 0.00176 µM)	0.004 (≈ 0.0117 µM)

Now from value to molecule:

IC50 [1] [µg/mL]	IC50 [2] [µg/mL]	IC50 [3] [µg/mL]	SMILES
2.8 (≈ 9.02 µM)	2.6 (≈ 8.38 µM)	1.3 (≈ 4.19 µM)	O=C(/C=C(O)/C=C/c1ccc(O)cc1)CCc1ccc(O)cc1
–	> 100	–	COc1cc(CCC(=O)/C=C(O)/C=C/c2ccc(O)cc2)ccc1O [LETESTUIANIN A]

Reference: ChEMBL document CHEMBL1150674, “Trypanocidal diarylheptanoids from Aframomum letestuianum” (J Nat Prod, 2003)
